Measurements of several laboratories.
Each line is one published result; the experiments were not run side by side. In brackets after ≈: the same amount, converted by molar mass.
Organism: Escherichia coli
Observed: microbial growth

Structure (SMILES)	method	strain	time	MIC
N=C(N)c1ccc(OCc2ccc3ccc(COc4ccc(C(=N)N)cc4)cc3c2)cc1		BW25113	20 h	> 200 µg/mL
Cc1ccc2nc(-c3ccc(F)cc3)[nH]c2c1	broth dilution	ATCC25922		64 µg/mL (≈ 283 µM)
C[C@H]1COc2c(N3CCN(C)CC3)c(F)cc3c(=O)c(C(=O)O)cn1c23		ATCC25922		0.04 µg/mL (≈ 0.111 µM)
Oc1cccc(-c2nc3ccccc3[nH]2)c1	broth dilution	ATCC25922		64 µg/mL (≈ 304 µM)
CC(C)Oc1c(NC(=O)c2ccc(NC(=O)[C@H](CC(N)=O)NC(=O)c3ccc(CNC(=O)c4ccc(C#N)cc4)cc3)cc2)ccc(C(=O)Nc2ccc(C(=O)O)cc2)c1O		DSM1116		> 64 µg/mL
N=C(N)c1ccccc1OCc1cccc(COc2ccccc2C(=N)N)c1		BW25113		> 200 µg/mL
CC(C)Oc1c(NC(=O)c2ccc(NC(=O)[C@H](CC(N)=O)NC(=O)c3ccc(NC(=O)c4ccc(S(C)(=O)=O)cc4)cc3)cc2)ccc(C(=O)Nc2ccc(C(=O)O)cc2)c1O		DSM1116		2 µg/mL (≈ 2.31 µM)
c1ccc2[nH]c(-c3ccncc3)nc2c1	broth dilution	ATCC25922		128 µg/mL (≈ 656 µM)
N=C(N)c1ccc(OCc2ccccc2COc2ccc(C(=N)N)cc2)cc1	broth dilution	ATCC25922		> 200 µg/mL
CC(C)Oc1c(NC(=O)c2ccc(NC(=O)[C@H](CC(N)=O)NC(=O)c3ccc(NC(=O)c4ccc(C#N)cc4)cc3)cc2)ccc(C(=O)Nc2ccncc2)c1O		DSM1116		> 64 µg/mL
COc1ccc(-c2nc3ccc(C)cc3[nH]2)cc1OC	broth dilution	ATCC25922		64 µg/mL (≈ 239 µM)
CC(C)Oc1c(NC(=O)c2ccc(NC(=O)[C@H](CC(N)=O)NC(=O)c3ccc(NC(=O)c4ccc(C#N)c(F)c4)cc3)cc2)ccc(C(=O)Nc2ccc(C(=O)O)cc2)c1O		DSM1116		0.25 µg/mL (≈ 0.301 µM)
N=C(N)c1cccc(OCc2ccc(COc3cccc(C(=N)N)c3)cc2)c1	broth dilution	W3110		> 200 µg/mL
Clc1ccc(-c2nc3ccccc3[nH]2)cc1Cl	broth dilution	ATCC25922		32 µg/mL (≈ 122 µM)
CC(C)Oc1c(NC(=O)c2ccc(NC(=O)[C@H](CC(N)=O)NC(=O)c3ccc(-c4nn[nH]c4-c4ccc(C#N)cc4)cc3)cc2)ccc(C(=O)Nc2ccc(C(=O)O)cc2)c1O		DSM1116		> 64 µg/mL
N=C(N)c1ccc(OCCS(=O)(=O)CCOc2ccc(C(=N)N)cc2)cc1	broth dilution	BW25113		> 200 µg/mL
c1cncc(-c2nc3ccccc3[nH]2)c1	broth dilution	ATCC25922		64 µg/mL (≈ 328 µM)
CC1(C)S[C@@H]2[C@H](NC(=O)[C@H](N)c3ccccc3)C(=O)N2[C@H]1C(=O)O	broth dilution	ATCC25922		8 µg/mL (≈ 22.9 µM)
